Activity calls are given as the source filed them. No cut-off for these calls is given here. Numbered stars: 1 amine (or outer) side, 2 acyl side, 3 side chain; on linkers, the order of the positions; unused ones are H or OH. Bridge positions count the residues as written; N and C are the ends. Square brackets hold non-standard residues; d marks the D form. Peptide text beside a SMILES is read from it. Trimesoyl = O=C(c1cc(C(=O)[*:2])cc(C(=O)[*:3])c1)[*:1]; d2Nal = N[C@H](Cc1ccc2ccccc2c1)C(=O)O; Phg = N[C@H](C(=O)O)c1ccccc1; Orn = NCCC[C@H](N)C(=O)O; Dap = NC[C@H](N)C(=O)O
Assays:
NCI-H358 [1] = test: Induction of apoptosis in human NCI-H358 cells assessed as early apoptotic cells at 10 uM incubated for 24 hrs by Alexa Fluor 488 annexin V/propidium iodide staining based assay (reference value: 3.05%); assay type: functional
A549 [2] = test: Antitumor activity against human A549 cells xenografted in mouse assessed as reduction in tumor growth at 5 mg/kg, iv administered for 9 days measured every other day; assay type: functional; set-up: scale not given: the % may be the effect or the level left; settings: time 9 day
Procedure, shortened: (§1)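 Nude mice given ~1.5 million A549 cells subcutaneously. Once tumors reached ~40 mm3, groups of n = 6 received peptide at 1 or 5 mg/kg/day or PBS vehicle by tail-vein injection for 9 days. Tumor volume was tracked, and tumors were weighed at harvest.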

[3] = Drug distribution in human HeLa cells assessed as diffuse fluorescence throughout the entire cell volume at 5 uM incubated for 2 hrs by live-cell confocal microscopy; assay type: ADME, cell-based
Procedure, shortened: (§2)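 HeLa, H358 or A549 cells treated with 5 μM fluorescein-labeled peptide for 2 h, then imaged by live-cell confocal microscopy for intracellular fluorescence pattern.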

[4] = Drug distribution in human A549 cells assessed as accumulation in plasma membrane at 5 uM incubated for 2 hrs by live-cell confocal microscopy; assay type: ADME, cell membranes; settings: a549, 2 h; procedure, shortened: as §2
NIH3T3 = test: Cytotoxicity against mouse NIH3T3 cells incubated for 96 hrs by CellTiter-Glo2 assay; assay type: cell-based; settings: NIH3T3, 96 h
Procedure, shortened: (§3)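 Cells plated at 5,000/well, grown overnight, then exposed to serially diluted peptide (0–40 μM) in medium with 10% FBS for 96 h at 37 °C, 5% CO2. Viability read by CellTiter-Glo 2.0 luminescence after 15 min at RT.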

[5] = Drug localization in human HeLa cells assessed as mean fluorescence intensity at 5 uM incubated for 2 hrs in presence of 1% FBS by flow cytometry relative to CPP12; assay type: ADME, cell-based
Procedure, shortened: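 HeLa cells treated with 5 μM fluorescein-labeled peptide and analysed by flow cytometry. Mean fluorescence intensity expressed relative to FITC-labeled CPP12 (100%).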

NCI-H358 [6] = test: Induction of apoptosis in human NCI-H358 cells assessed as live cells at 10 uM incubated for 24 hrs by Alexa Fluor 488 annexin V/propidium iodide staining based assay (reference value: 87%); assay type: functional
NCI-H358 [7] = test: Antitumor activity against human NCI-H358 cells xenografted in mouse assessed as suppression of tumor growth at 5 mg/kg, iv administered for 9 days measured every other day; assay type: functional, organism-based; settings: time 9.0 day
Procedure, shortened: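 H358 xenograft in mice; peptide given daily at 5 mg/kg i.v. for 9 days, with tumor growth followed over that period.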

NCI-H358 [8] = test: Induction of apoptosis in human NCI-H358 cells assessed as necrotic cells at 1 uM incubated for 24 hrs by Alexa Fluor 488 annexin V/propidium iodide staining based assay (reference value: 0.699%); assay type: functional
[9] = Drug distribution in human HeLa cells assessed as fluorescent puncta in cytoplasmic region at 5 uM incubated for 2 hrs by live-cell confocal microscopy; assay type: ADME, cell-based; procedure, shortened: as §2
A549 [10] = test: Antitumor activity against human A549 cells xenografted in mouse assessed as average tumor volume at 1 mg/kg, iv administered for 9 days measured every other day (reference value: 100 mm3); assay type: functional; settings: time 9 day; procedure, shortened: as §1
A549 [11] = test: Antiproliferative activity against human A549 cells harboring KRAS G12S mutant incubated for 96 hrs by CellTiter-Glo2 assay; assay type: functional, cell-based; settings: A549, 96 h; procedure, shortened: as §3
NCI-H358 [12] = test: Induction of apoptosis in human NCI-H358 cells assessed as early apoptotic cells at 5 uM incubated for 24 hrs by Alexa Fluor 488 annexin V/propidium iodide staining based assay (reference value: 3.05%); assay type: functional
NCI-H358 [13] = test: Induction of membrane disruption in human H358 cells assessed as LDH release up to 20 uM incubated for 45 mins by absorbance method; assay type: functional, cell-based; settings: dose microM <=20, time […]
[14] = target: E3 ubiquitin-protein ligase Mdm2 (Homo sapiens) (UniProt Q00987); test: Binding affinity to MDM2 (unknown origin)
E3 ubiquitin-protein ligase Mdm2 (Homo sapiens), sequence (Q00987 whole entry, looked up): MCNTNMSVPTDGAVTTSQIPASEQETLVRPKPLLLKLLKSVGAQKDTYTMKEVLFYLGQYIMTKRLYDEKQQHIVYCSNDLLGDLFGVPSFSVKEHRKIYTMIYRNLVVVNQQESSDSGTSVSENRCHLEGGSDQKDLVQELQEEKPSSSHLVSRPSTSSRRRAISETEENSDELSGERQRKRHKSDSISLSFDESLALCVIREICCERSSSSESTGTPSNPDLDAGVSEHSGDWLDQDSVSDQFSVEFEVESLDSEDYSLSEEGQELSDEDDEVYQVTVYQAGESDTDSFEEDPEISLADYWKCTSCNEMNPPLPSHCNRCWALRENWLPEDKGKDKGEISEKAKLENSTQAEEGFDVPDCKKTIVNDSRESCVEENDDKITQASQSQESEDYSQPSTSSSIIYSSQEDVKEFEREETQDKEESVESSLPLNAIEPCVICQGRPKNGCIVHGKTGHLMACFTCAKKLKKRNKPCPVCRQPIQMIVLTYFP
Procedure, shortened: (§4)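 Fluorescein-labeled peptide (100 nM) incubated 1 h at RT with varying concentrations of control protein (BSA, GST-RBD, PNP, PTP1B or MDM2). KD derived from fluorescence polarization titration curves.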

A549 [15] = test: Antitumor activity against human A549 cells xenografted in mouse assessed as reduction in ERK phosphorylation at 1 to 5 mg/kg, iv administered for 9 days measured every other day by immunohistochemical staining method; assay type: functional, organism-based; settings: dose 1-5 mg/kg, time 9.0 day
NCI-H358 [16] = test: Induction of apoptosis in human NCI-H358 cells assessed as late apoptotic cells at 10 uM incubated for 24 hrs by Alexa Fluor 488 annexin V/propidium iodide staining based assay (reference value: […]); assay type: functional
NCI-H358 [17] = test: Induction of apoptosis in human NCI-H358 cells assessed as late apoptotic cells at 5 uM incubated for 24 hrs by Alexa Fluor 488 annexin V/propidium iodide staining based assay (reference value: […]); assay type: functional
[18] = Antiproliferative activity against human NCI-H1915 cells harboring HRas Q61L mutant incubated for 96 hrs by CellTiter-Glo2 assay; assay type: functional, cell-based; settings: NCI-H1915, Lung; procedure, shortened: as §3
NCI-H358 [19] = test: Antitumor activity against human NCI-H358 cells xenografted in mouse assessed as reduction in ERK phosphorylation at 1 to 5 mg/kg, iv administered for 9 days measured every other day by immunohistochemical staining method; assay type: functional, organism-based; settings: dose 1-5 mg/kg, time 9.0 day
[20] = Drug distribution in human A549 cells assessed as fluorescent puncta in cytoplasmic region at 5 uM incubated for 2 hrs by live-cell confocal microscopy; assay type: ADME, cell-based; settings: a549, 2 h; procedure, shortened: as §2
HEK-293T = test: Cytotoxicity against HEK293T cells incubated for 96 hrs by CellTiter-Glo2 assay; assay type: cell-based; settings: Homo sapiens; procedure, shortened: as §3
DLD-1 = test: Antiproliferative activity against human DLD-1 cells harboring KRAS G13D mutant incubated for 96 hrs by CellTiter-Glo2 assay; assay type: functional, cell-based; settings: DLD-1, 96 h; procedure, shortened: as §3
[21] = target: T1, Purine nucleoside phosphorylase (Homo sapiens) (UniProt P00491); test: Binding affinity to purine nucleoside phosphorylase (unknown origin); procedure, shortened: as §4
T1 sequence (whole entry): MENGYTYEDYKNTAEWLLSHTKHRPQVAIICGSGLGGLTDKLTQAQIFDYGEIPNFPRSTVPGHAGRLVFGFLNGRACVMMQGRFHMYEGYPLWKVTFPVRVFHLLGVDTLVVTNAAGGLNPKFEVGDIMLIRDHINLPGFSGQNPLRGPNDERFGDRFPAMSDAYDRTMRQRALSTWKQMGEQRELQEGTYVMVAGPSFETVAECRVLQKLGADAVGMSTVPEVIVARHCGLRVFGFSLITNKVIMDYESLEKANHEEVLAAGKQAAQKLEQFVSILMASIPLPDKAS

NCI-H358 [22] = test: Induction of apoptosis in human NCI-H358 cells assessed as necrotic cells at 5 uM incubated for 24 hrs by Alexa Fluor 488 annexin V/propidium iodide staining based assay (reference value: 0.699%); assay type: functional
[23] = Drug distribution in human NCI-H358 cells assessed as diffuse fluorescence throughout the entire cell volume at 5 uM incubated for 2 hrs by live-cell confocal microscopy; assay type: ADME, cell-based; settings: nci-h358, 2 h; procedure, shortened: as §2
Homo sapiens = species on record: Homo sapiens; test: Binding affinity to glutathione-S-transferase (unknown origin); procedure, shortened: as §4

- Drug uptake [3]: Active
- Drug uptake [4]: Active
- Drug uptake [5]: 226%
- Drug uptake [9]: Active
- EC50 (A549 [11]): 0.5 µM
- Activity [14]: inactive
- Drug uptake [20]: Active
- EC50 (DLD-1): 4.9 µM
- Activity [21]: inactive
- Drug uptake [23]: Active
- Activity (Homo sapiens): inactive
SMILES: C[C@@H](NC(=O)[C@H](Cc1ccccc1)NC(=O)[C@@H](CCCNC(=N)N)NC(=O)[C@H](CCCN)NC(=O)[C@@H]1CNC(=O)c2cc3cc(c2)C(=O)N[C@H](Cc2ccc4ccccc4c2)C(=O)N[C@@H](CO)C(=O)N[C@@H](CC(N)=O)C(=O)N[C@H](Cc2ccc4ccccc4c2)C(=O)N[C@@H](c2ccccc2)C(=O)N[C@@H](CCCCNC3=O)C(=O)N[C@H](Cc2ccccc2)C(=O)N[C@@H](CCC(N)=O)C(=O)N[C@H](CCCNC(=N)N)C(=O)N[C@@H](CCCNC(=N)N)C(=O)N1)C(N)=O ([d2Nal]SN[d2Nal][Phg]K[dF]Q[dR]R[Dap][Orn][dR]F[dA]-NH2; linker N-6-11 via Trimesoyl)
- Activity (NCI-H358 [1]): 4.11%
- Activity (A549 [2]): 100%
- EC50 (NIH3T3): ≥ 20 µM
- Activity (NCI-H358 [6]): 15.4%
- Activity (NCI-H358 [7]): Active
- Activity (NCI-H358 [8]): 0.226%
- Activity (A549 [10]): 50 mm3
- Activity (NCI-H358 [12]): 14.7%
- Activity (NCI-H358 [13]): inactive
- Activity (A549 [15]): Active
- Activity (NCI-H358 [16]): 80%
- Activity (NCI-H358 [17]): 29.1%
- EC50 [18]: 6.8 µM
- Activity (NCI-H358 [19]): Active
- EC50 (HEK-293T): ≥ 20 µM
- Activity (NCI-H358 [22]): 1.14%

— ChEMBL document CHEMBL4842360, “Discovery of a Bicyclic Peptidyl Pan-Ras Inhibitor” (J Med Chem, 2021)
